Hits are enriched below; roughly 1.9% of the tested compounds scored in any of these assays.
NPY-Y2 PAM-ag: human NPY-Y2 potentiation or agonism, primary screen. 0.45% of 220,000 active. activation, % at 3.6 µM. cells expressing NPY-Y2, potentiator/agonist read-out. AID 1359; in the data active means activation above about 27%;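 further: cells stimulated with NPY near EC25 plus isoproterenol at EC100; 0% = vehicle plus submaximal agonist and 100% = vehicle plus saturating agonist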
Target sequence (P49146 whole entry, looked up): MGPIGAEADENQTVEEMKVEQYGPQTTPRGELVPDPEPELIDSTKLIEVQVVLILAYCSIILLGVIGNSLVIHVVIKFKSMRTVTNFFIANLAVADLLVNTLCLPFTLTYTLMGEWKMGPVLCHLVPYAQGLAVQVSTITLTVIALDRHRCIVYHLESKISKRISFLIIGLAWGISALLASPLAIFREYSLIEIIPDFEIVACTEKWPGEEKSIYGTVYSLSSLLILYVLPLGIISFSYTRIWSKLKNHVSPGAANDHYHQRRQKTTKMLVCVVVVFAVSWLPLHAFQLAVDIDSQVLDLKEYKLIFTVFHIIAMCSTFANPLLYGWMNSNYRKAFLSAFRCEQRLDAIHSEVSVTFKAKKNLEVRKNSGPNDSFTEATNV
NPY1 pot ag: potentiates or activates human NPY-Y1 receptor; NPY-Y1 expressing cells, potentiator/agonist activation; activation, % at 3.6 µM; P25929; AID 1304; 0.37% of 220,000 active; in the data active means activation above about 33%, passing the limit was not always enough;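 further: cells stimulated with NPY at EC10 then isoproterenol at EC100; 0% = low agonist plus stimulus and 100% = saturating agonist plus stimulus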
NPY-Y2 antag: NPY-Y2 (human) receptor antagonism. P49146. NPY-Y2 expressing cells, antagonist mode. inhibition, % at 2.7 µM. 0.99% of 140,000 active; in the data active means inhibition above about 17%;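 further: 0% = vehicle with agonist challenge and 100% = reference antagonist with challenge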
NPY-Y1 antag: antagonists of human neuropeptide Y receptor Y1. HEK293-CNG Y1 cells, membrane potential fluorescence; NPY at EC95, then isoproterenol. inhibition, % at 3.6 µM. P25929. 1% of 200,000 active;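 active means inhibition above the campaign mean inhibition of all tested compounds plus 3 SD, cut at about 20% in these data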;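 further: 0% = DMSO wells given NPY plus isoproterenol and 100% = isoproterenol alone without NPY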
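Benchmarks – high control isoproterenol alone, low control NPY with isoproterenol · Material – HEK293 Y1/CNG channel cell line · Times – dye 3 h, compound 60 min room temperature, stimulation 45 min · Probe or stimulus – NPY (25 nM), isoproterenol (1 µM), Ro 20-1724 (25 µM) · Evaluation – % inhibition of NPY effect · Signal – fluorescence, membrane potential probe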
Active calls of the source: *; . = not tested or not shown.

SMILES	NPY-Y2 PAM-ag	NPY1 pot ag	NPY-Y2 antag	NPY-Y1 antag
Cc1ccc(NC(=S)N/N=C/c2c(C)[nH]c3ccccc23)cc1	37*	51*	.	-11
Cc1cccc2cc3c(NC(=O)C(C)C)nn(C)c3nc12	2	-1	-1	-1
Cc1ccc(CN2CC(C(=O)Nc3ccc(F)c([N+](=O)[O-])c3)CC2=O)cc1 (stereo not given)	70*	81*	.	-10
CCOC(=O)c1ccc(NS(C)(=O)=O)cc1	-11	-20	6	4
Nc1c2ccccc2nc2ccccc12	51*	64*	.	.
O=C(NC1CCCC1)C(c1ccccc1)N(Cc1ccco1)C(=O)Cc1cccs1 (stereo not given)	-23	-32	39*	77*
Cc1ccc(S(=O)(=O)Nc2ccc3nc(N)sc3c2)cc1	13	4	-1	3
C#CCNC(=O)/C=C/c1ccc(C)cc1	3	-1	2	5
CC(=O)NC(NC(=S)Nc1ccc(N=Nc2ccccc2)cc1)C(Cl)(Cl)Cl (stereo not given)	33	46*	-8	-14
Cc1cccn2c(CNCC3(c4ccccc4)CCCC3)c(C(=O)N3CCOCC3)nc12	12	8	.	20*
O=[N+]([O-])c1ccc(N/N=C/c2c[nH]c3ccccc23)cc1	48*	55*	-8	-20
O=C(COc1ccc(/C=N/NS(=O)(=O)c2ccccc2)cc1)Nc1cccc(Cl)c1	8	25	18*	43*
COc1ccc(CNCC(O)COc2cccc3c2OC(C)(C)C3)cc1 (stereo not given)	95*	106*	.	-8
CS(=O)(=O)c1ccc2nc(N)sc2c1	8	41*	0	17
Nc1nc(-c2ccc3c(c2)OCCO3)cs1	-10	-15	6	20*
O=C(CSc1n[nH]c(=O)[nH]c1=O)NC1CC1	-5	-20	.	2
O=[N+]([O-])c1ccccc1N/N=C/c1c[nH]c2ccccc12	86*	105*	-14	-18
Cc1ccc(NC2(c3nnnn3-c3c(C)cccc3C)CCCCC2)cc1	-9	-6	8	5
Cc1nc2c3cc(Cl)ccc3n(CCN3CCCCC3)c2s1	-32	-19	33*	25*
O=S(=O)(Nc1ncnc2sc3c(c12)CCC3)c1ccc(Cl)s1	46*	52*	-1	-13
COc1ccc(Nc2ncnc3scc(-c4ccc(OC)cc4)c23)cc1	0	-55	32*	21*
COc1ccc(Cn2c(SCc3ccc(C)cc3)nc3cc(OC)c(OC)cc3c2=N)cc1Cl	-3	-16	25*	34*
Cc1ccc(OCC(O)CN2CCN(CC(O)COC(C)C)CC2)c(C(C)(C)C)c1 (stereo not given)	93*	96*	5	-15
CC(O)CNCc1ccc(-c2ccccc2)cc1 (stereo not given)	0	1	8	6
O=C(Nc1ccccn1)c1cccs1	13	-4	2	-2
SMILES	NPY-Y2 PAM-ag	NPY1 pot ag	NPY-Y2 antag	NPY-Y1 antag
CCn1c(=O)c([N+](=O)[O-])c(N2CCN(Cc3ccc4c(c3)OCO4)CC2)c2ccccc21	6	14	.	.
CC(=O)OCCNc1cc(N2CCN(C)CC2)c2noc3c2c1C(=O)c1ccccc1-3	33*	49*	-5	-6
CCCCN1C(=O)C(=Nc2cccc3cnccc23)c2ccccc21	-8	-1	.	-6
O=C(OCc1ccccn1)c1ccc(COc2ccc3ccccc3c2)o1	-14	-6	.	.
O=C(c1noc2c1CCCC2)N1CCC(CO)(Cc2ccccc2Cl)CC1	-6	4	.	1
CCOC(=O)C(CCCCCCC(NC(C)=O)(C(=O)OCC)C(=O)OCC)(NC(C)=O)C(=O)OCC	-12	3	.	.
COc1ccc(CCNC(=O)c2nnn(CC(=O)Nc3cccc(F)c3)c2N)cc1OC	5	-3	.	3
CN(C)C(CNC(=O)c1ccc(S(=O)(=O)N(C)C)cc1)Cc1ccccc1 (stereo not given)	-4	-18	.	6
CCOc1cc(Br)ccc1S(=O)(=O)NCc1ccccc1	-14	-6	4	7
Cc1[nH]c2ccccc2c1/C=N/Nc1ccccc1[N+](=O)[O-]	101*	107*	.	-29
Clc1ccccc1-c1ccc(CN2CCN(c3ccccc3)CC2)o1	-26	-58	28*	23*
CCC1(CC)Cc2ccccc2C(C2=C(O)CC(C)(C)CC2=O)=N1	6	20	3	8
COCCNC(=O)C(=O)NCC1OCCCN1S(=O)(=O)c1cccs1 (stereo not given)	-1	8	0	3
O=C(NC1CCCCCC1)c1cc(S(=O)(=O)N2CCOCC2)ccc1N1CCCCC1	0	18	9	6
CC1CCN(c2ccccc2NC(=S)NC(=O)C(C)(C)C)CC1	-7	1	.	7
O=c1c2c(nc3cc(-c4ccc(Cl)cc4)[nH]n13)CCS2	16	-13	-5	0
Cn1c(N)c(C(=O)COC(=O)CCc2c[nH]c3ccccc23)c(=O)n(C)c1=O	-27	-26	6	18
Cc1cccc(CC2CC(=O)N(c3nc4ccccc4s3)C2=O)c1 (stereo not given)	-7	-7	.	12
COc1cc(/C=N/NC(=O)c2ccc([N+](=O)[O-])cc2Cl)cc(Br)c1O	1	0	3	-7
CCC(C)NC(=O)Cn1nc([N+](=O)[O-])c(Cl)c1C (stereo not given)	3	-15	-2	5
O=[N+]([O-])c1ccccc1OCC(O)CNC1CCCC1 (stereo not given)	104*	112*	.	.
N#CC1=C(N)Oc2n[nH]c(-c3cccs3)c2C1c1ccsc1 (stereo not given)	-6	9	6	28*
CCOc1cccc(C(=O)Nc2ccccc2N2CCN(C(=O)C(C)C)CC2)c1	-10	-9	21*	21*
CC1(C)CCCN(C(=O)c2ccc3c(c2NCCO)C(=O)c2ccccc2C3=O)C1	54*	51*	-9	-22
Cc1ccc(NC(=O)C2=C(c3ccccc3)S(=O)(=O)CCS2(=O)=O)cc1	55*	56*	.	-7
SMILES	NPY-Y2 PAM-ag	NPY1 pot ag	NPY-Y2 antag	NPY-Y1 antag
CCC(C)NC(=O)CCC(=O)Nc1ccc2nc(N3CCOCC3)cc(C)c2c1 (stereo not given)	93*	84*	5	-19
CCN1c2ccccc2-c2nc3ccccc3n2C1c1cccs1 (stereo not given)	-9	-10	25*	37*
Cn1cnnc1SCc1ccc(C(=O)N=Nc2c(O)n(Cc3ccc(Cl)cc3)c3ccccc23)cc1	46*	47*	-2	-8
CCN(CC)S(=O)(=O)c1cccc(-n2c(O)c(C=Nc3ccccc3C(=O)O)c3ccccc3c2=O)c1	74*	48*	.	.
O=C(N/N=C\c1ccc[nH]1)C1COc2ccccc2O1 (stereo not given)	-3	2	.	.
O=C(Nc1cccc(C(=O)O)c1)/C(=C\c1ccc2c(c1)OCO2)NC(=O)c1ccc(Br)cc1	-8	-23	.	2
CSc1nc(Cl)c(Cc2ccc(OC(C)C)cc2)c(N(C)C)n1	-7	-29	30*	49*
O=c1cc(-c2ccccc2Cl)oc2c(NS(=O)(=O)c3cc(Cl)cc(Cl)c3O)ccc(O)c12	41*	56*	2	-5

Assay outcomes as filed in PubChem.
